# From ChEMBL document CHEMBL1144735, “Design, synthesis, and evaluation of trifluoromethyl ketones as inhibitors of SARS-CoV 3CL protease” (Bioorg Med Chem, 2008)
# Target: Replicase polyprotein 1a (Severe acute respiratory syndrome-related coronavirus, UniProt P0C6U8)
# Assay: Inhibition of SARS-CoV 3CL protease
# In short: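 Purified SARS-CoV 3CL protease (50 nM) with 6 μM fluorogenic substrate peptide in 20 mM Bis–Tris pH 7.0 at 25 °C. Initial velocities were read across inhibitor concentrations and fitted for IC50.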
row,SMILES,IC50
1,CCCCCCCCC(=O)N[C@@H](CC(C)C)C(=O)NC(Cc1ccccc1)C(=O)C(F)(F)F (stereo partly drawn),> 50 µM
2,C[C@H](NC(=O)[C@H](CCC(=O)OC(C)(C)C)NC(=O)OC(C)(C)C)C(=O)NCC(=O)C(F)(F)F,40 µM
3,C[C@H](NC(=O)[C@@H](N)CCC(=O)O)C(=O)NCC(=O)C(F)(F)F,50 µM
4,CC(C)C[C@H](NC(=O)[C@@H](NC(=O)[C@H](C)NC(=O)OCc1ccccc1)C(C)C)C(=O)N[C@@H](Cc1ccccc1)C(=O)C(F)(F)F (mixture of isomers),10 µM
5,CC(C)C[C@H](NC(=O)OC(C)(C)C)C(=O)NC(C)C(=O)C(F)(F)F (mixture of isomers),40 µM
6,CC(C)C[C@H](NC(=O)OCc1ccccc1)C(=O)NC(Cc1ccccc1)C(=O)C(F)(F)F (mixture of isomers),15 µM
7,CCCCCCCCCC(=O)N[C@@H](CC(C)C)C(=O)NC(Cc1ccccc1)C(=O)C(F)(F)F (mixture of isomers),50 µM
8,O=C(N[C@@H](Cc1ccccc1)C(=O)NC(Cc1ccccc1)C(=O)C(F)(F)F)OCc1ccccc1 (mixture of isomers),20 µM
